# Laboratory results reported in ChEMBL document CHEMBL1143019, “Hybrid molecules of estrone: new compounds with potential antibacterial, antifungal, and antiproliferative activities” (2007).
# Columns and labels:
# [1] = tested on: Mycobacterium tuberculosis; experiment: Antimicrobial activity against Mycobacterium tuberculosis My 331/88 after 14 days; type: functional; settings: 336 h
# Mycobacterium avium [2] = experiment: Antimicrobial activity against Mycobacterium avium My 330/88 after 14 days; type: functional; settings: 336 h
# Mycobacterium avium [3] = experiment: Antimicrobial activity against Mycobacterium avium My 330/88 after 21 days; type: functional; settings: 504 h
# Mycobacterium kansasii [4] = experiment: Antimicrobial activity against Mycobacterium kansasii My 235/80 after 7 days; type: functional; settings: 168 h
# Outline: (§1)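 Run in Šula semisynthetic liquid medium containing bovine serum. Compounds added as DMSO solutions at final concentrations of […]. Each strain was also inoculated onto Löwenstein–Jensen medium to control inoculum sterility and growth.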
# Mycobacterium kansasii [5] = experiment: Antimicrobial activity against Mycobacterium kansasii My 6509/96 after 7 days; type: functional; settings: 168 h; outline: as §1
# Mycobacterium kansasii [6] = experiment: Antimicrobial activity against Mycobacterium kansasii My 6509/96 after 14 days; type: functional; settings: 336 h; outline: as §1
# Candida albicans [7] = experiment: Antifungal activity against Candida albicans ATCC 44859 after 24 hrs; type: functional; settings: ATCC 44859, 24 h
# Outline: (§2)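 Modified NCCLS M27-A broth microdilution with clinical isolates subcultured on Sabouraud dextrose agar. Suspensions diluted 1:50 in RPMI 1640 to give a final inoculum of 0.5–2.5×10³ CFU/mL for yeasts or 0.5–5×10⁴ CFU/mL for molds. The RPMI had L-glutamine, no bicarbonate, and 0.165 M MOPS to pH 7.0. Twofold dilutions from 250 to 0.49. Plates held at 35 °C, humid, without agitation. MIC is the lowest concentration giving ≥80% inhibition versus drug-free control, read at 24 and 48 h.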
# Candida albicans [8] = experiment: Antifungal activity against Candida albicans ATCC 44859 after 48 hrs; type: functional; settings: ATCC 44859, 48 h; outline: as §2
# Candida tropicalis [9] = experiment: Antifungal activity against Candida tropicalis 156 after 24 hrs; type: functional; outline: as §2
# Candida tropicalis [10] = experiment: Antifungal activity against Candida tropicalis 156 after 48 hrs; type: functional; outline: as §2
# Pichia kudriavzevii [11] = experiment: Antifungal activity against Candida krusei E28 after 24 hrs; type: functional; outline: as §2
# Pichia kudriavzevii [12] = experiment: Antifungal activity against Candida krusei E28 after 48 hrs; type: functional; outline: as §2
# Nakaseomyces glabratus [13] = experiment: Antifungal activity against Candida glabrata 20/I after 24 hrs; type: functional; outline: as §2
# Nakaseomyces glabratus [14] = experiment: Antifungal activity against Candida glabrata 20/I after 48 hrs; type: functional; outline: as §2
# Trichosporon beigelii [15] = experiment: Antifungal activity against Trichosporon beigelii 1188 after 24 hrs; type: functional; outline: as §2
# Trichosporon beigelii [16] = experiment: Antifungal activity against Trichosporon beigelii 1188 after 48 hrs; type: functional; outline: as §2
# Aspergillus fumigatus [17] = experiment: Antifungal activity against Aspergillus fumigatus 231 after 24 hrs; type: functional; outline: as §2
# Aspergillus fumigatus [18] = experiment: Antifungal activity against Aspergillus fumigatus 231 after 48 hrs; type: functional; outline: as §2
# Lichtheimia corymbifera [19] = experiment: Antifungal activity against Absidia corymbifera 272 after 24 hrs; type: functional; outline: as §2
# Lichtheimia corymbifera [20] = experiment: Antifungal activity against Absidia corymbifera 272 after 48 hrs; type: functional; outline: as §2
# Trichophyton benhamiae [21] = experiment: Antifungal activity against Trichophyton mentagrophytes 445 after 72 hrs; type: functional, Arthroderma benhamiae
# Outline: (§3)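 Same modified M27-A microdilution with the mold inoculum of 0.5–5×10⁴ CFU/mL. Medium was RPMI 1640 with L-glutamine, no bicarbonate, and 0.165 M MOPS at pH 7.0. Twofold dilutions from 250 to 0.49. Incubated at 35 °C in a humid atmosphere.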
# Trichophyton benhamiae [22] = experiment: Antifungal activity against Trichophyton mentagrophytes 445 after 120 hrs; type: functional, Arthroderma benhamiae; outline: as §3
# L929 = experiment: Antiproliferative activity against mouse L929 cells after 72 hrs; type: functional; settings: L929, 72 h
# Outline: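 About 10,000 adherent cells per well in RPMI 1640 with 10% heat-inactivated FBS and penicillin/streptomycin, without HEPES. Exposed to 10 concentrations for 72 h at 37 °C in humidified 5% CO₂. Monolayers fixed with glutaraldehyde, stained 15 min with 0.05% methylene blue, and eluted with 0.33 N HCl; OD read at 630 nm. GI50 derived from dose–response curves relative to control.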
# K562 = experiment: Antiproliferative activity against human K562 cells after 72 hrs; type: functional; settings: K562, 72 h
# Outline: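 About 10,000 suspension cells per well in RPMI 1640 with 10% heat-inactivated FBS and penicillin/streptomycin, without HEPES. Exposed to 10 concentrations for 72 h at 37 °C in humidified 5% CO₂. Wells diluted 1:50 in CASYTON and counted electronically, each result the mean of three successive counts. GI50 is where the concentration–response curve crosses 50% of control cell count.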
# HeLa = experiment: Cytotoxicity against human HeLa cells after 72 hrs; type: functional; settings: for CC50: Homo sapiens, HeLa, 72 h
# Outline: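 About 10,000 cells per well in RPMI 1640 were preincubated 48 h without compound. The 10 test concentrations were then applied onto the monolayers and incubated 72 h at 37 °C in humidified 5% CO₂. Monolayers fixed with glutaraldehyde, stained with 0.05% methylene blue, and eluted with 0.33 N HCl; optical density measured at 630 nm.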
# Staphylococcus aureus [23] = experiment: Antibacterial activity against Staphylococcus aureus SG 511 after 24 hrs by micro-broth dilution method; type: functional; settings: SG 511, 24 h
# Outline: (§4)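 Microbroth dilution per NCCLS guidelines. Bacteria grown overnight at 37 °C in Mueller–Hinton broth. Compound solution serially diluted twofold in MHB, then wells inoculated to a final 5×10⁵ CFU/mL. Incubated 24 h at 37 °C. MIC (µg/mL) read on an automatic plate reader as the lowest dilution allowing no visible growth.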
# Staphylococcus aureus [24] = experiment: Antibacterial activity against methicillin-resistant Staphylococcus aureus 994/93 after 24 hrs by micro-broth dilution method; type: functional
# Outline: (§5)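 Broth microdilution per NCCLS in Mueller–Hinton broth. Overnight cultures grown at 37 °C. Compound serially diluted twofold, then wells inoculated to a final 5×10⁵ CFU/mL. Plates held at 37 °C for 24 h. MIC (µg/mL) read on an automatic plate reader as the lowest dilution with no visible growth.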
# Staphylococcus aureus [25] = experiment: Antibacterial activity against methicillin-resistant Staphylococcus aureus 134/94 after 24 hrs by microbroth dilution method; type: functional; outline: as §5
# Micrococcus luteus = experiment: Antibacterial activity against Micrococcus luteus ATCC 10240 after 24 hrs by microbroth dilution method; type: functional; settings: ATCC 10240, 24 h; outline: as §4
# Enterococcus faecalis = experiment: Antibacterial activity against Enterococcus faecalis 1528 after 24 hrs by micro-broth dilution method; type: functional; outline: as §4
# [26] = tested on: Mycolicibacterium smegmatis; experiment: Antimicrobial activity against Mycobacterium smegmatis SG 987 after 24 hrs by micro-broth dilution method; type: functional; outline: as §4
# Mycolicibacterium aurum = experiment: Antimicrobial activity against Mycobacterium aurum SB 66 after 24 hrs by micro-broth dilution method; type: functional; outline: as §4
# Mycolicibacterium vaccae = experiment: Antimicrobial activity against Mycobacterium vaccae 10670 after 24 hrs by micro-broth dilution method; type: functional; outline: as §4
# [27] = tested on: Mycolicibacterium fortuitum; experiment: Antimicrobial activity against Mycobacterium fortuitum Borstel after 24 hrs by microbroth dilution method; type: functional; outline: as §4
# [28] = tested on: Mycobacterium tuberculosis; experiment: Antimicrobial activity against Mycobacterium tuberculosis My 331/88 after 21 days; type: functional; settings: 504 h
# Mycobacterium kansasii [29] = experiment: Antimicrobial activity against Mycobacterium kansasii My 235/80 after 14 days; type: functional; settings: 336 h; outline: as §1
# Mycobacterium kansasii [30] = experiment: Antimicrobial activity against Mycobacterium kansasii My 235/80 after 21 days; type: functional; settings: 504 h; outline: as §1
# Mycobacterium kansasii [31] = experiment: Antimicrobial activity against Mycobacterium kansasii My 6509/96 after 21 days; type: functional; settings: 504 h; outline: as §1
Compound,MIC [1] [µM],MIC (Mycobacterium avium [2]) [µM],MIC (Mycobacterium avium [3]) [µM],MIC (Mycobacterium kansasii [4]) [µM],MIC (Mycobacterium kansasii [5]) [µM],MIC (Mycobacterium kansasii [6]) [µM],MIC (Candida albicans [7]) [µM],MIC (Candida albicans [8]) [µM],MIC (Candida tropicalis [9]) [µM],MIC (Candida tropicalis [10]) [µM],MIC (Pichia kudriavzevii [11]) [µM],MIC (Pichia kudriavzevii [12]) [µM],GI50 (L929) [µg/mL],GI50 (K562) [µg/mL],CC10 (HeLa) [µg/mL],CC50 (HeLa) [µg/mL],MIC [28] [µM],MIC (Mycobacterium kansasii [29]) [µM],MIC (Mycobacterium kansasii [30]) [µM],MIC (Mycobacterium kansasii [31]) [µM],other results
C[C@]12CC[C@@H]3c4ccc(OCCCCCCCBr)cc4CC[C@H]3[C@@H]1CCC2=O,32,16,32,62.5,62.5,62.5,> 125,> 125,> 125,> 125,> 125,> 125,49.9,13.1,16.3,> 50,,,,,MIC (Nakaseomyces glabratus [13]): > 125 µM; MIC (Nakaseomyces glabratus [14]): > 125 µM; MIC (Trichosporon beigelii [15]): > 125 µM; MIC (Trichosporon beigelii [16]): > 125 µM; MIC (Aspergillus fumigatus [17]): > 125 µM; MIC (Aspergillus fumigatus [18]): > 125 µM; MIC (Lichtheimia corymbifera [19]): > 125 µM; MIC (Lichtheimia corymbifera [20]): > 125 µM; MIC (Trichophyton benhamiae [21]): > 125 µM; MIC (Trichophyton benhamiae [22]): > 125 µM
c1ccc(CSc2ccncc2)cc1,125,125,125,62.5,62.5,125,,,,,,,34.3,> 50,14,23.6,125,125,125,125,MIC (Staphylococcus aureus [23]): 100 µg/mL; MIC (Staphylococcus aureus [24]): 100 µg/mL; MIC (Staphylococcus aureus [25]): > 100 µg/mL; MIC (Micrococcus luteus): 100 µg/mL; MIC (Enterococcus faecalis): 100 µg/mL; MIC [26]: 100 µg/mL; MIC (Mycolicibacterium aurum): 25 µg/mL; MIC (Mycolicibacterium vaccae): 50 µg/mL; MIC [27]: 50 µg/mL
c1ccc(CSc2nnnn2-c2ccccc2)cc1,16,32,125,16,16,32,> 250,> 250,> 250,> 250,> 250,> 250,22.5,36.1,8.7,41.6,62.5,32,125,125,MIC (Nakaseomyces glabratus [13]): > 250 µM; MIC (Nakaseomyces glabratus [14]): > 250 µM; MIC (Trichosporon beigelii [15]): > 250 µM; MIC (Trichosporon beigelii [16]): > 250 µM; MIC (Aspergillus fumigatus [17]): > 250 µM; MIC (Aspergillus fumigatus [18]): > 250 µM; MIC (Lichtheimia corymbifera [19]): > 250 µM; MIC (Lichtheimia corymbifera [20]): > 250 µM; MIC (Trichophyton benhamiae [21]): 31.3 µM; MIC (Trichophyton benhamiae [22]): 62.5 µM
Clc1ccc(-n2nnnc2SCc2ccccc2)cc1Cl,16,62.5,125,8,16,32,> 250,> 250,> 250,> 250,> 250,> 250,19.1,> 50,9.9,48.6,32,16,32,62.5,MIC (Nakaseomyces glabratus [13]): > 250 µM; MIC (Nakaseomyces glabratus [14]): > 250 µM; MIC (Trichosporon beigelii [15]): > 250 µM; MIC (Trichosporon beigelii [16]): > 250 µM; MIC (Aspergillus fumigatus [17]): 250 µM; MIC (Aspergillus fumigatus [18]): > 250 µM; MIC (Lichtheimia corymbifera [19]): > 250 µM; MIC (Lichtheimia corymbifera [20]): > 250 µM; MIC (Trichophyton benhamiae [21]): 125 µM; MIC (Trichophyton benhamiae [22]): 125 µM
Clc1ccc(CSc2ccncc2)cc1,32,62.5,62.5,32,32,62.5,,,,,,,21.2,19.8,8.6,16.3,62.5,62.5,62.5,62.5,MIC (Staphylococcus aureus [23]): 50 µg/mL; MIC (Staphylococcus aureus [24]): 100 µg/mL; MIC (Staphylococcus aureus [25]): > 100 µg/mL; MIC (Micrococcus luteus): 50 µg/mL; MIC (Enterococcus faecalis): 100 µg/mL; MIC [26]: 25 µg/mL; MIC (Mycolicibacterium aurum): 12.5 µg/mL; MIC (Mycolicibacterium vaccae): 25 µg/mL; MIC [27]: 12.5 µg/mL
